# Source: PubChem
# GRIN3A LBD mod = binders of NR3A ligand-binding domain, primary screen, biophysical, differential scanning fluorimetry, uHTS; 340,000 tested, 2.5% active; Tm shift relative to glycine control, % at 25 µM; NR3A LBD differential scanning fluorimetry, Tm shift; 0% = protein alone, 100% = glycine-bound protein;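 active = melting temperature shift of at least 10% of the positive control shift, at one fixed dose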
# SENP1 inh = human SENP1 catalytic domain inhibitors, primary screen, biochemical, FRET, uHTS; recombinant SENP1 catalytic domain, CyPet-SUMO1-YPet FRET cleavage; inhibition, % at 10 µM; 360,000 tested, 0.21% active; AID 624204, 2012;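 active = inhibition at least 30% at 10 µM, raw YFP signal under a set limit, fluorescence ratio 0.5 to 1.5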;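 also: 0% = enzyme with DMSO and 100% = no enzyme wells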
#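 Assay system – human recombinant His6-tagged SENP1 catalytic domain enzyme · Input – SENP1 enzyme, 20 pM final · Buffer or medium – Tris pH 8 buffer plus EDTA, NaCl, BME, BSA, NP40, catalase · Schedule – 50 min reaction at room temperature · Technique – FRET read of cyan and yellow fluorescence · Control set – no-enzyme wells low, DMSO-plus-enzyme wells high control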
# EBI2 antag = EBI2 receptor antagonists, beta-arrestin recruitment, primary screen, cell-based, luminescence, 7a,25-OHC stimulation, uHTS | G-protein coupled receptor 183 (Homo sapiens), P32249 | 7a,25-OHC stimulated | inhibition, % at 5 µM | 360,000 tested, 0.81% active | AID 651636, 2012; in the data active = inhibition above about 38%;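 also: enzyme fragment complementation signal reports receptor beta-arrestin coupling in cells; 0% = agonist plus DMSO wells and 100% = wells without agonist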
# Target sequence (P32249 whole entry, looked up, the tested form may be a part): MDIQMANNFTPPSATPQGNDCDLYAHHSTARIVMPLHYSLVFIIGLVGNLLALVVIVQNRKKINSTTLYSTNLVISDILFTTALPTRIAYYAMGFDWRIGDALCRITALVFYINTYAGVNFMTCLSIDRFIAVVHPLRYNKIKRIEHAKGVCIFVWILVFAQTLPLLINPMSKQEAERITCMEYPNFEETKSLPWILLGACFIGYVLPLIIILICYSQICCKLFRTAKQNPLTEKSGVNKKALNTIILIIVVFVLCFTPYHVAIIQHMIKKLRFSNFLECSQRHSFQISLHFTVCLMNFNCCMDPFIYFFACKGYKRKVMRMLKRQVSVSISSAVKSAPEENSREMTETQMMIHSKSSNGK
# MPTP block = mitochondrial permeability transition pore inhibitors, primary screen, biochemical, isolated mouse mitochondria, absorbance. inhibition, % at 10 µM. AID 602449, 2012. Ca2+ swelling absorbance, 30 min. 360,000 tested, 1.4% active;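 active = inhibition of 50% or more, scaled per plate between neutral and stimulator controls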;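 also: 0% = DMSO wells given calcium and 100% = 1 mM EGTA wells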
# EBI2 antag conf = EBI2 antagonist hit retest, beta-arrestin, confirmation, cell-based, single concentration, luminescence, 7a,25-OHC stimulation. shares compounds with EBI2 antag. 7a,25-OHC antagonism. inhibition, % at 5 µM. 2,400 tested, 29% active. AID 651997, 2013;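 active = inhibition of at least 50%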
# EBI2 ag = EBI2 agonist activity of antagonist hits, confirmation, counter-screen for EBI2 antagonist project, cell-based, single concentration, agonist mode, luminescence; activation, % at 5 µM; shares compounds with EBI2 antag; EBI2-expressing cells, 60 min; 0% vehicle, 100% 7α,25-dihydroxycholesterol control; 2,400 tested, under 10 active;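 active = activation of at least 50%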
# bGal cs = E. coli beta-galactosidase enzyme inhibition, confirmation, counter-screen for EBI2 antagonist project, biochemical, luminescence, single concentration | 2,400 tested, 1% active | purified beta-galactosidase, luminescent Galacton Star, 15 min | AID 652176, 2013 | inhibition, % at 5 µM | shares compounds with EBI2 antag;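 active = replicate-average signal at least 3 plate SD below neutral wells, shown as high inhibition, flagging enzyme-inhibiting false positives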;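 also: 0% = DMSO wells with enzyme and 100% = wells lacking enzyme; higher means stronger loss of beta-gal luminescence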
# Active calls of the source: *; / = not tested or not shown. Hits are enriched below; roughly 4.4% of the tested compounds scored in any of these assays.
SMILES,GRIN3A LBD mod,SENP1 inh,EBI2 antag,MPTP block,EBI2 antag conf,EBI2 ag,bGal cs
COc1ccccc1N1CCN(C(=O)c2cc(-c3ccc(Cl)cc3)on2)CC1,-2,2,58*,-4,41,0,4
Cc1ccc(CN2CCN(/N=C/c3sccc3C)CC2)c(C)c1,10,1,4,0,/,/,/
O=C(Cn1nnc(-c2ccccc2)n1)N/N=C/c1cc([N+](=O)[O-])ccc1O,7,-25,55*,4,41,1,6
CC(=O)Nc1ccc(Nc2cc(C)nc3c(-c4ccc(Cl)cc4)cnn23)cc1,30*,1,53*,1,42,0,-14
O=C(Nc1ncc(Cc2cccc(Cl)c2Cl)s1)c1ccc([N+](=O)[O-])cc1,-2,0,-3,25,/,/,/
Cc1cccc(N(CC(=O)NCc2ccc(F)cc2)C(=O)c2csnn2)c1C,-2,6,1,0,/,/,/
O=C(CSc1nnc(-c2ccc3c(c2)OCO3)n1-c1ccccc1)c1ccc(Cl)cc1,3,0,4,2,/,/,/
CN1C2C=C3C(C#N)=C(N)C(C#N)(C#N)C(c4ccc(Br)cc4)C3C1CC2 (centres undefined),-3,1,51*,0,59*,1,4
CCN(CC)C(=O)c1[nH]cnc1C(=O)NCC(=O)OCc1ccccc1,-3,0,-14,1,/,/,/
COc1ccc(N2CCN(C(=O)c3cc(=O)c4cc(Cl)ccc4o3)CC2)cc1,2,2,96*,-1,93*,-1,-21
FC(F)C(F)(F)Oc1cccc(Nc2nccn3c(-c4cccc5cccnc45)cnc23)c1,/,-1,47*,0,35,2,4
FCCCOc1ccc(/C=N/OCc2ccc(Cl)cc2)cc1,1,-1,60*,5,23,1,3
CCN1C(=O)[C@H]2[C@@H](c3ccc(Cl)cc3)N3C(=O)CN(CCOC)C(=O)[C@@]3(Cc3ccccc3)[C@H]2C1=O,1,-2,3,-2,/,/,/
CCNc1ccc(S(=O)(=O)N(C)C)cc1NCC(=O)Nc1ccccc1F,-4,-34,1,15,/,/,/
Cc1ccc(CNC(=O)C2CCN(S(=O)(=O)c3cccc4nonc34)CC2)cc1,-6,7,49*,-1,24,0,7
Cc1ccc(-c2nc(CS(=O)CC(=O)NCc3ccc4c(c3)OCO4)c(C)o2)cc1 (centres undefined),1,1,2,-2,/,/,/
S=c1[nH]nc(-c2cc(-c3ccccc3)n[nH]2)n1/N=C/c1c(Cl)cccc1Cl,5,1,44*,16,65*,-1,0
COc1cccc(C2=CC(=O)C[C@H](c3ccc(Cl)cc3)C2)c1OC,-6,2,62*,0,41,0,12
Cc1ccc(C(=O)N2CCC(C(=O)c3c(C)cc(C)cc3C)CC2)cc1,-2,2,43*,0,14,0,-11
Cc1cc(N2CCN(Cc3ccccc3)CC2)n2nc(C)c(-c3ccccc3)c2n1,2,0,47*,6,15,-1,-21
COc1ccc(CN2CCN(C(=O)c3ccc(-c4ccccc4)cc3)CC2)c(OC)c1OC,-1,-3,68*,1,49,0,-19
COc1cc(/C=C(\C#N)C(=O)c2c(C)[nH]c3ccccc23)cc(OC)c1OC,-20,3,45*,-3,35,3,7
CCOc1ccc(-c2nnn(CC(=O)N3CCCC(C)C3)n2)cc1 (centres undefined),0,0,3,0,/,/,/
O=C(CCN1CCC2CCC(C2)C1)c1ccc(F)cc1 (centres undefined),-1,-3,-5,2,/,/,/
